# Test results taken from ChEMBL document CHEMBL3813689, “Discovery of Potent Benzofuran-Derived Diapophytoene Desaturase (CrtN) Inhibitors with Enhanced Oral Bioavailability for the Treatment of Methicillin-Resistant Staphylococcus aureus (MRSA) Infections” (J Med Chem, 2016).
# Key:
# [1] = Cytotoxicity against HMEC1 measure after 72 hrs by SRB assay; settings: Homo sapiens, HMEC-1, 72 h
# [2] = system: Staphylococcus aureus; assay: Sensitization of methicillin-resistant Staphylococcus aureus USA400 MW2 to immune clearance in human whole blood assessed as bacterial survival at 1 uM measured after 24 hrs (reference value: 10.2%); format: functional
# [3] = system: Staphylococcus aureus; assay: Sensitization of Staphylococcus aureus USA300 LAC to immune clearance in human whole blood assessed as bacterial survival at 1 uM measured after 24 hrs (reference value: 12.2%); format: functional
# [4] = system: Staphylococcus aureus; assay: Sensitization of methicillin-resistant Staphylococcus aureus Mu50 to immune clearance in human whole blood assessed as bacterial survival at 1 uM measured after 24 hrs (reference value: 16.1%); format: functional
# [5] = system: Staphylococcus aureus; assay: Sensitization of methicillin-resistant Staphylococcus aureus USA400 MW2 to H2O2 assessed as bacterial survival at 1 uM measured after 24 hrs (reference value: 11.7%); format: functional; settings: MW2, 24 h
# [6] = system: Staphylococcus aureus; assay: Sensitization of methicillin-resistant Staphylococcus aureus USA300 LAC to H2O2 assessed as bacterial survival at 1 uM measured after 24 hrs (reference value: 14.2%); format: functional
# [7] = system: Staphylococcus aureus; assay: Inhibition of staphyloxanthin pigment formation in Staphylococcus aureus Newman after 48 hrs by spectrophotometric method; format: functional, organism-based
# Method in brief: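 Compounds as 20 mM DMSO stocks, serial 2-fold dilutions in DMSO; 40 µL added to 4 mL TSB culture, 37 °C for 48 h, in triplicate. Cells washed twice with PBS, pigment extracted with methanol, OD450 measured; IC50 from dose-response curve fit of OD data.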
# [8] = system: Staphylococcus aureus; assay: Inhibition of staphyloxanthin pigment formation in methicillin-resistant Staphylococcus aureus USA300 LAC after 48 hrs by spectrophotometric method; format: functional, organism-based
# Method in brief: (§1)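 MRSA grown in 4 mL TSB with 40 µL compound (2-fold serial dilutions from 20 mM DMSO stock) at 37 °C for 48 h, triplicate. Cells washed twice in PBS, pigment extracted with methanol, OD450 measured; IC50 from dose-response fit.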
# [9] = system: Staphylococcus aureus; assay: Inhibition of staphyloxanthin pigment formation in methicillin-resistant Staphylococcus aureus Mu50 after 48 hrs by spectrophotometric method; format: functional, organism-based; settings: Mu50, 48 h; method in brief: as §1
# [10] = system: Staphylococcus aureus; assay: Suppression in growth of methicillin-resistant Staphylococcus aureus Mu50 at 0.05 mM measured after overnight incubation by spectrophotometric method; format: organism-based; settings: 50 µM
# Method in brief: (§2)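 Compound from 20 mM DMSO stock diluted in TSB to final 0.2 or 0.05 mM; DMSO growth controls; paraffin overlay. Overnight cultures inoculated to final OD600 ≈ 0.05; incubated at 37 °C overnight with OD600 read every 30 min.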
# [11] = system: Staphylococcus aureus; assay: Sensitization of Staphylococcus aureus Newman to immune clearance in human whole blood assessed as bacterial survival at 1 uM measured after 24 hrs (reference value: 26.7%); format: functional
# [12] = system: Staphylococcus aureus; assay: Suppression in survival of methicillin-resistant Staphylococcus aureus USA300 LAC at 0.2 mM measured after overnight incubation by spectrophotometric method; format: ADME, organism-based; settings: 200 µM; method in brief: as §2
# [13] = system: Staphylococcus aureus; assay: Sensitization of methicillin-resistant Staphylococcus aureus USA400 MW2 to immune clearance in human whole blood assessed as reduction in bacterial survival at 1 uM measured after 24 hrs relative to control; format: functional
# Method in brief: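 Overnight cultures spun down and resuspended in sterile PBS at 1 × 10^7 CFU/mL. 40 µL mixed with 360 µL fresh whole blood from a healthy human volunteer, giving 1 × 10^6 CFU/mL. Incubated 6 h at 37 °C. Surviving CFU counted by plating dilutions on TSA.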
# [14] = system: Staphylococcus aureus; assay: Sensitization of methicillin-resistant Staphylococcus aureus USA400 MW2 to H2O2 assessed as reduction in bacterial survival at 1 uM measured after 24 hrs relative to control; format: functional
# Method in brief: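 Strains grown 24 h in TSB with or without inhibitor, washed twice in PBS, then diluted to 4 × 10^6 CFU per 250 µL reaction. H2O2 added to a final 1.5%. Tubes sealed and held 30 min at 37 °C. Reaction stopped with 1000 U/mL catalase. Survivors counted as CFU by serial dilution on TSA plates and compared with untreated (mock) bacteria.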
# [15] = system: Staphylococcus aureus; assay: Antibacterial activity against Staphylococcus aureus Mu50 infected Balb/c mouse assessed as reduction of bacterial survival in liver at 1.3 mg, ip bid administered for 4.5 days followed by bacterial infection measured after 5 days; format: functional
# [16] = system: Staphylococcus aureus; assay: Antibacterial activity against Staphylococcus aureus Mu50 infected Balb/c mouse assessed as reduction of bacterial survival in kidney at 5.2 mg, ip bid administered for 4.5 days followed by bacterial infection measured after 5 days; format: functional
# [17] = system: Staphylococcus aureus; assay: Antibacterial activity against Staphylococcus aureus Mu50 infected Balb/c mouse assessed as reduction of bacterial survival in kidney at 1.3 mg, ip bid administered for 4.5 days followed by bacterial infection measured after 5 days; format: functional
# [18] = Total plasma clearance in Sprague-Dawley rat at 5 mg/kg, iv administered as single dose; format: ADME, organism-based
# Method in brief: (§3)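 Male SD rats, 3 per group, single iv 5 mg/kg or oral 10 mg/kg. Blood sampled 0.083 (iv only), 0.25, 0.5, 1, 2, 4, 6, 8, 24 h postdose; plasma separated at 4 °C, stored −80 °C, analysed within 1 week. Parameters from plasma concentration-time data; F from dose-normalized AUC, oral vs iv.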
# [19] = Terminal half life in Sprague-Dawley rat at 5 mg/kg, iv administered as single dose; format: ADME, organism-based; settings: in vivo, read-out: beta t1/2 (converted); method in brief: as §3
# [20] = system: Rattus norvegicus; assay: Dose normalized AUC (0 to infinity) in Sprague-Dawley rat at 5 mg/kg, iv administered as single dose; format: ADME, organism-based; settings: in vivo; method in brief: as §3
# [21] = Oral bioavailability in Sprague-Dawley rat at 10 mg/kg administered as single dose; format: ADME, organism-based; settings: in vivo; method in brief: as §3
# [22] = system: Trichophyton rubrum; assay: Antifungal activity against Trichophyton rubrum measured after 7 days by serial dilution method; format: functional
# Method in brief: (§4)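 Broth serial dilution MIC per NCCLS in RPMI 1640 buffered with 0.165 M MOPS; compounds in DMSO diluted in medium. Dermatophytes incubated at 28 °C, read at 7 days. MIC taken as lowest concentration giving ≥80% growth inhibition versus control (turbidity).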
# [23] = system: Nannizzia gypsea; assay: Antifungal activity against Microsporum gypseum measured after 7 days by serial dilution method; format: functional; method in brief: as §4
structure (smiles),measurement,setting,value
CN(C/C=C/c1ccc(C(F)(F)F)cc1)Cc1cccc2ccoc12.Cl,IC50,[1],67100 nM
same,survival at 1 µM,[2],1.3%
same,survival at 1 µM,[3],1.2%
same,survival at 1 µM,[4],3%
same,survival at 1 µM,[5],0.6%
same,survival at 1 µM,[6],0.7%
same,IC50,[7],3.93 nM
same,IC50,[8],3.39 nM
same,IC50,[9],0.38 nM
same,Activity,[10],Non-toxic
same,survival at 1 µM,[11],0.8%
same,Activity,[12],Non-toxic
same,fold change (FC),[13],8
same,fold change (FC),[14],20
same,Activity,[15],2.94 deltalog10CFU
same,Activity,[16],1.11 deltalog10CFU
same,Activity,[17],0.68 deltalog10CFU
same,clearance,[18],54.3 mL/min/kg
same,half-life,[19],8.23 h
same,AUC/dose,[20],1299.47 ng/mL.hr/(mg/kg)
same,bioavailability,[21],42.2%
same,MIC80,[22],16 µg/mL
same,MIC80 (lowest concentration giving ≥80% growth inhibition),[23],32 µg/mL
